Reference: publication PMC2741613 (Journal of the American Chemical Society, 2009)

Key:
FAP1 = FAP1 (Homo sapiens, UniProt Q12923); test: PTP activity assay with pNPP, FAP1; assay type: biochemical
Method in brief: (§1)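 Reactions started by adding enzyme to mixtures with various pNPP and test-compound concentrations. Rates were fitted with an enzyme-kinetics model for Ki.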

CD45 = molecular target: T1, CD45 (Homo sapiens, UniProt P08575); test: PTP activity assay with pNPP, CD45; assay type: biochemical
T1 sequence (P08575 26-1306): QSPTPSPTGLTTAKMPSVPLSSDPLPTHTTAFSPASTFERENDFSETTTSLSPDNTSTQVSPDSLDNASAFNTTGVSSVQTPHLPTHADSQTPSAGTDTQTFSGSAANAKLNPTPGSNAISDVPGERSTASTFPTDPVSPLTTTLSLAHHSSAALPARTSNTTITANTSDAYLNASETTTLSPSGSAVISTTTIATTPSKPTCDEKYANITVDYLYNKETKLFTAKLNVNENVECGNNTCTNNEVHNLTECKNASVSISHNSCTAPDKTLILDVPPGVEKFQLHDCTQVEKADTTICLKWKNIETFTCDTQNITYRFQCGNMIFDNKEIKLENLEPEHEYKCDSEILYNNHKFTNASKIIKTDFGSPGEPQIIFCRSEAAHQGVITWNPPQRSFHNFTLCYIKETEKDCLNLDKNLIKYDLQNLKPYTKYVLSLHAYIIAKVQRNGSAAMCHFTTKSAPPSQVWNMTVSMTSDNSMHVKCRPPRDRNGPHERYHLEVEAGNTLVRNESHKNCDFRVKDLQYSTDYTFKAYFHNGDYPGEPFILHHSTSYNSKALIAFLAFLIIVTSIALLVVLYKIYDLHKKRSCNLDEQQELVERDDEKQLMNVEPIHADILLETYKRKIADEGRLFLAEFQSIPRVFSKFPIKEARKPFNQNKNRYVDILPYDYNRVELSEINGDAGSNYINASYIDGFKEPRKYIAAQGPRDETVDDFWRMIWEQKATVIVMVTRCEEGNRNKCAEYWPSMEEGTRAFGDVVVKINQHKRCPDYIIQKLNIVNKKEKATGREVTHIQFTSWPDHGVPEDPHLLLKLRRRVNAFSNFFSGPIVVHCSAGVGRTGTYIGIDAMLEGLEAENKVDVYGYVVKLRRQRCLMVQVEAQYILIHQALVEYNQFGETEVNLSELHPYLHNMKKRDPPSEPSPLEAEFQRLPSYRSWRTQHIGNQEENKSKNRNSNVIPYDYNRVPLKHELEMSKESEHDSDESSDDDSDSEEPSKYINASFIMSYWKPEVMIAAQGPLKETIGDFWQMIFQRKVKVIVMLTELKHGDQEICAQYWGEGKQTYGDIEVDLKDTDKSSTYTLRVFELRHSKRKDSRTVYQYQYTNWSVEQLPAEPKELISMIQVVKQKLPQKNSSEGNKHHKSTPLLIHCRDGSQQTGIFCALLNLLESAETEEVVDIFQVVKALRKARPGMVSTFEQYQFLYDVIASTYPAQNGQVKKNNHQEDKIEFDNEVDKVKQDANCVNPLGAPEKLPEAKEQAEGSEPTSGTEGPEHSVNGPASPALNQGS
Method in brief: as §1

PTPα = PTPα (Homo sapiens, UniProt P18433); test: PTP activity assay with pNPP, PTPα; assay type: biochemical
Sequence of PTPα (P18433 20-802): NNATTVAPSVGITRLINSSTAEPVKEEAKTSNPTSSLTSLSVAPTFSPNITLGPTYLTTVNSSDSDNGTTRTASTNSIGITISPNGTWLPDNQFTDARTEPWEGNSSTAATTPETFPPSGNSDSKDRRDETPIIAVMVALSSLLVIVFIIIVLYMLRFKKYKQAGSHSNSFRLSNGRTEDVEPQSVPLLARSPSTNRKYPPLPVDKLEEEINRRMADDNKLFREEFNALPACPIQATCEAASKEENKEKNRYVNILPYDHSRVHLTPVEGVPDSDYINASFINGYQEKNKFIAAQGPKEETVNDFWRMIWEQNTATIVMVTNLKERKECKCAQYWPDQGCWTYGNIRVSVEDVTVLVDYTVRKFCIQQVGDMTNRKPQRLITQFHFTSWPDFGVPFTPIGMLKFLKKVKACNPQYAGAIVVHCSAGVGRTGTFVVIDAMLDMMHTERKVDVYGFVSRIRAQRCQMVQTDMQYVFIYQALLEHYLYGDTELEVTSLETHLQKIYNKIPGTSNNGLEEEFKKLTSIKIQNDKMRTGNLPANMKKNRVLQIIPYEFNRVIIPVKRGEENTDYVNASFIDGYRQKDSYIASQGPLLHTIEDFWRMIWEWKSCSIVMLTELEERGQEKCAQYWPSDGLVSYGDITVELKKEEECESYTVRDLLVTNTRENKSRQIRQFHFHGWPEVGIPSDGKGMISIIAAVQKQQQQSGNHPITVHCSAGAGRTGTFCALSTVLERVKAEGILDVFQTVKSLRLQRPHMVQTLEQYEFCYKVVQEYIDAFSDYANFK
Method in brief: as §1

[1] = system: tyrosine phosphorylation of EGFR in PTP1B−/− mouse embryo fibroblast cells; test: EGF-stimulated EGFR phosphorylation in cells; assay type: cell-based; details: 2 hr, then EGF 2 ng/ml 10 min, relative to DMSO
Method in brief: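 PTP1B−/− mouse embryo fibroblasts were given test compound for 2 hr, then EGF 2 ng/mL for 10 min. Lysis in HEPES pH 7.4 buffer with pervanadate, fluoride and protease inhibitors, cleared at 15,000 rpm for 10 min, protein by BCA. EGFR immunoprecipitated from 1 mg lysate (4 °C, 2 h; protein A/G 2 h). SDS-PAGE, anti-pTyr immunoblot, ECL detection.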

[2] = system: pSrc527 in PTP1B−/− mouse embryo fibroblast cells; test: Src phosphorylation at Tyr527 in cells; assay type: cell-based; details: treated for two hours, various concentrations
Method in brief: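 PTP1B−/− mouse embryo fibroblasts at 80% confluence were exposed to test compound for two hours, then lysed and cleared at 15,000 rpm for 10 min. 30 μg total protein run on SDS-PAGE and blotted to PVDF. Probed with anti-pSrc416, anti-pSrc527 and anti-Src antibodies, HRP-conjugated secondaries.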

Sequence of FAP1 (Q12923 whole entry, species assumed): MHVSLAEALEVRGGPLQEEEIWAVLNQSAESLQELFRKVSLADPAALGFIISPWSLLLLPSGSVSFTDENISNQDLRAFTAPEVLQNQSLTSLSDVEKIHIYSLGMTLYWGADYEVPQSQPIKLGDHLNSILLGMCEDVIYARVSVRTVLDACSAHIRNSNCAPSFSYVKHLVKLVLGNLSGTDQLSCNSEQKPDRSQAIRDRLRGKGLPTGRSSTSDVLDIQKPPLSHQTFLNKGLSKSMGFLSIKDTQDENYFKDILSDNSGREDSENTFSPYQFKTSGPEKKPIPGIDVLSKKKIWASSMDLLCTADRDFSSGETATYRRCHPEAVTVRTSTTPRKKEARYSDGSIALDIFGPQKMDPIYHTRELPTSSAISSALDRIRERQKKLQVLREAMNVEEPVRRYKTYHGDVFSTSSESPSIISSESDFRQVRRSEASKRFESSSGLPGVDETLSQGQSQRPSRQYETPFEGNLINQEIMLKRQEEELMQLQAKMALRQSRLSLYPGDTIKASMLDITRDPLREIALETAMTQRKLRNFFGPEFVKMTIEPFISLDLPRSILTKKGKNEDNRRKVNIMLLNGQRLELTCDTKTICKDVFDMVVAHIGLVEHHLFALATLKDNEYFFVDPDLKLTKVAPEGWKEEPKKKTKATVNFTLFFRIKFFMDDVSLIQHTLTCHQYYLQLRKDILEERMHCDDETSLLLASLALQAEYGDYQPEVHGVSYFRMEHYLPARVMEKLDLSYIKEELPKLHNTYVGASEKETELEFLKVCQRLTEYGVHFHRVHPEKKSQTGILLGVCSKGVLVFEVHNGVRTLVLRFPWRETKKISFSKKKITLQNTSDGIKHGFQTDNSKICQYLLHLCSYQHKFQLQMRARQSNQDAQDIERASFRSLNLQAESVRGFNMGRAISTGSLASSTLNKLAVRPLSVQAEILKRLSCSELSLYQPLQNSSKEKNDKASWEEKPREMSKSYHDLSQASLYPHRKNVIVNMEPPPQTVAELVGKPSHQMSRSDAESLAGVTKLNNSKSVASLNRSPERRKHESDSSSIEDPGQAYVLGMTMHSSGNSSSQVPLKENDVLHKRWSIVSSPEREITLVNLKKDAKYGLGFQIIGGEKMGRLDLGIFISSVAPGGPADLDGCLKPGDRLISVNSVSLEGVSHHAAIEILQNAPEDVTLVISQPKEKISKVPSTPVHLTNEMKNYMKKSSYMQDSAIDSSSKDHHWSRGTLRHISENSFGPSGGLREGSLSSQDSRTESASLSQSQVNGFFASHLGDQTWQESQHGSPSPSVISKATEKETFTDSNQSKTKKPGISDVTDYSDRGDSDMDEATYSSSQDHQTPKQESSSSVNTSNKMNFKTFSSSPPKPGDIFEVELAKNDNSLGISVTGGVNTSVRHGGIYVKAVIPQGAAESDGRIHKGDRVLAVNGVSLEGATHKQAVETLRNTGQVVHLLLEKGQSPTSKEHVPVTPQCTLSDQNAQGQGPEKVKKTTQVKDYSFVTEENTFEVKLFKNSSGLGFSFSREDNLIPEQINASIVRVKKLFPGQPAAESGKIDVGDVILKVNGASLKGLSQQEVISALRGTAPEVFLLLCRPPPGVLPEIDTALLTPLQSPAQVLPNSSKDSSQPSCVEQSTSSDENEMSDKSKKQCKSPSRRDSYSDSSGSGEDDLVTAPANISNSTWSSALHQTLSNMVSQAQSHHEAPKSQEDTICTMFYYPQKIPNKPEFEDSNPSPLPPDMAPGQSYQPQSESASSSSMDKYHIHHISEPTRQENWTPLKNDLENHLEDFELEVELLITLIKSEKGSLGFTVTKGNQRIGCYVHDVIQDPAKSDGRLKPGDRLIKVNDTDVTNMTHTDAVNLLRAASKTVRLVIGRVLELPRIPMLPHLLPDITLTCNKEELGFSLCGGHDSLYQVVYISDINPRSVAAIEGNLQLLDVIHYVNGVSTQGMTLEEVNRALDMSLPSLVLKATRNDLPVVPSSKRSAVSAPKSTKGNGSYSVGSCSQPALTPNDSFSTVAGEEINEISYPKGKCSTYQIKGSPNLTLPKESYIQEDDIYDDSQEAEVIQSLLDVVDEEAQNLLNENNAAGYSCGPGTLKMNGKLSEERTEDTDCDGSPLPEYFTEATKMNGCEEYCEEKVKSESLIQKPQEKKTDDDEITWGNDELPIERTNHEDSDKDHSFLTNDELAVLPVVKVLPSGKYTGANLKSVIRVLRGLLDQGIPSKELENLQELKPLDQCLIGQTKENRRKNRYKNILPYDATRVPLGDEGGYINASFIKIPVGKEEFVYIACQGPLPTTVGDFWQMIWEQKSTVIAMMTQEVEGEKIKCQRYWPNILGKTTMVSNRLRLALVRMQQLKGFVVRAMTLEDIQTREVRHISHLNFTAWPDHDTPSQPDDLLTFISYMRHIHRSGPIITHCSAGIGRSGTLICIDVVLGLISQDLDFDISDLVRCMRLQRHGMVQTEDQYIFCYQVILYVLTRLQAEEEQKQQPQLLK

## CCc1ccc(C(=O)NCCCC[C@H](NC(=O)[C@H](Cc2ccc(C(F)(F)P(=O)(O)O)cc2)NC(=O)[C@H](Cc2ccccc2)NC(=O)CO[C@H]2C[C@@H](C)CC[C@@H]2C(C)C)C(N)=O)cc1 [Compound 8]
FAP1
  Ki: > 1 µM
CD45
  Ki: > 1 µM
PTPα
  Ki: > 1 µM
[1]; 5 nM
  increase in EGFR phosphorylation: ~2 fold
[1]; 50 nM
  increase in EGFR phosphorylation: 5.0 fold
[2]
  effect on pSrc527 phosphorylation: no significant change
